Source: PubChem BioAssay (Broad Institute)
Xi reactivation = X-chromosome reactivation activator; XiGFP mouse fibroblasts, % GFP-positive cells imaging, 3 d; cells co-treated with 5-aza-dC sensitizer; scaled so ellipticine positive control = 100%; 360,000 tested, 0.055% active; AID 743238; activation, % at 7.58 µM;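 active means mean normalized replicate activation at least 10% and every replicate at or above 10%; inconclusive means only one of the two criteria met; inactive means mean below 10% and not all replicates reach 10%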;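 further: 0% = median of on-plate neutral control wells and 100% = ellipticine 6 µM median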
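Schedule: 3 d treatment, 15 min room-temperature fixation; system: 68-5-11 XiGFP fibroblast line; buffer or medium: DMEM plus 5-aza-dC sensitizer; control set: ellipticine 6 µM positive control; compound: one concentration, pinned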
ARNT-TACC3 inh = disruptors of human ARNT/TACC3 interaction; inhibition, % at 9.99 µM; Q9Y6A5; AlphaScreen His-ARNT PAS-B/GST-TACC3 binding, luminescence; TACC3 fragment carries E629A point mutation; 390,000 tested, 0.66% active;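 active means mean inhibition of replicates at least 50% and at least half of replicates each reaching 50%; inconclusive means half or more replicates reach 50% but mean below 50%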;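 further: 0% = complete ARNT plus TACC3 wells and 100% = ARNT alone without TACC3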
DENV2 CPE = inhibitors of DENV2 cytopathic effect. 350,000 tested, 1.7% active. DENV2-infected cells, cytopathic effect rescue, plate reader. CPE inhibition, % at 9.99 µM. AID 651640; in the data active means CPE inhibition above about 20%, passing the limit was not always enough; inconclusive means no clear call, values can overlap the other calls; tested in BHK-21 cells;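 further: 0% = median of neutral control wells and 100% = median of positive control wells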
FGF22 binding = binders of recombinant human FGF22 by thermal shift; Q9HCT0; SYPRO orange fluorescence; percent of sucrose octasulfate shift, DMSO zero; 340,000 tested, 1.5% active; activity (Tm shift, normalised), % at 9.99 µM;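 active means mean Tm shift, scaled 0 neutral to 100 positive control, at about 1.3% or above, every replicate too, limit read from the data; inconclusive means no clear call, values can overlap the other calls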
Target sequence (Q9HCT0 whole entry, looked up): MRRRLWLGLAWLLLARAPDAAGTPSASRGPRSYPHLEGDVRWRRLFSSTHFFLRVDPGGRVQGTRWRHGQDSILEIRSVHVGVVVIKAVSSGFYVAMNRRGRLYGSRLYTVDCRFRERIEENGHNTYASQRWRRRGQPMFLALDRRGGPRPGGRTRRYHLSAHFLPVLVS
SIRT5 inh = sirtuin-5 (human) deacylase inhibition; inhibition, % at 15 µM; AID 652115; Purified SirT5, succinyl-peptide AMC, trypsin-coupled fluorescence; Q9NXA8; 330,000 tested, 1.1% active; in the data active means inhibition above about 15%; inconclusive means no clear call, values can overlap the other calls
Target sequence (Q9NXA8 whole entry, looked up): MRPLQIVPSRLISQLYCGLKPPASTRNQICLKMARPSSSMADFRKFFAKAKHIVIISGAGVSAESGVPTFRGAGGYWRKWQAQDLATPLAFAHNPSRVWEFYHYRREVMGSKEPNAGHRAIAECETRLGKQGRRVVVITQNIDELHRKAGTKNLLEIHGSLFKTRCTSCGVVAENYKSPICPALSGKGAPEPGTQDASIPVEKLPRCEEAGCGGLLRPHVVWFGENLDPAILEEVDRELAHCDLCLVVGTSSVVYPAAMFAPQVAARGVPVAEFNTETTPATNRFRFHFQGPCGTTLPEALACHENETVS
FN deposition inh = fibronectin deposition inhibition; AH1F fibroblasts, Alexa488-fibronectin deposition fluorescence, overnight; inhibition, % at 12.6 µM; 350,000 tested, 0.086% active; AID 743247;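 active means mean inhibition across replicates of 30% or more, regardless of how many single replicates reach that level; inconclusive means mean under 30% yet at least half of replicates reach 30%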;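 further: positive control wells lacked labelled fibronectin entirely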
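Assay system: AH1F fibroblast monolayer, labelled fibronectin deposition. Amount: 10000 cells per well. Also added: labelled fibronectin 24 nM. Compound: single-point pinned compound. Incubation: cell attachment 1 h, compound and FN exposure overnight. Detection: fluorescence after three HBSS washes, excitation 485 nm, emission 525 nm. Read-out: inhibition of fibronectin deposition signal.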
The depositor's hits bear a star. In the library only some 3.8% were active in any assay of this set; here they are far more common.

`O=C(CC1Nc2ccccc2NC1=O)Nc1ccc2c(c1)OCO2` (centres undefined) gave Xi reactivation 0, ARNT-TACC3 inh -4, DENV2 CPE 7, FGF22 binding 0, SIRT5 inh 1 and FN deposition inh 34*.
For CN1C(=O)N[C@@H]2c3ccccc3O[C@@]1(C)[C@@H]2CO the results were ARNT-TACC3 inh -4, DENV2 CPE 20*, FGF22 binding 0 and SIRT5 inh -2.
For C[C@@H]1CN([C@@H](C)CO)C(=O)c2cccc(NS(=O)(=O)c3cn(C)cn3)c2O[C@H]1CN(C)C(=O)Nc1cccc2ccccc12 the results were Xi reactivation -1, ARNT-TACC3 inh 3, DENV2 CPE -6, FGF22 binding 0, SIRT5 inh 29* and FN deposition inh -4.
`O=C(NC[C@@H]1[C@H](c2ccccc2)[C@H](CO)N1C(=O)Cc1cccnc1)C1CCC1` gave Xi reactivation 0, ARNT-TACC3 inh -3 and DENV2 CPE -3.
Screening COc1ccc(N2CCN(C(=O)c3cc4cc(Cl)ccc4[nH]3)CC2)cc1 returned Xi reactivation 0, ARNT-TACC3 inh -12, DENV2 CPE 4, FGF22 binding 0, SIRT5 inh 18* and FN deposition inh 1.
For COc1cccc(CN2CC3(CCN(C)CC3)c3c(n(C)c4cc(OC)ccc34)[C@@H]2CO)c1 the results were Xi reactivation 0, DENV2 CPE 11, FGF22 binding 0 and SIRT5 inh 1.
For CO[C@@H]1CN(C)C(=O)c2ccc(NC(=O)c3cc(C)on3)cc2OC[C@@H](C)N(C(=O)C2CC2)C[C@H]1C the results were Xi reactivation 0, ARNT-TACC3 inh 7, DENV2 CPE 13, FGF22 binding 0, SIRT5 inh -2 and FN deposition inh 3.
For Cc1cnc(NC(=O)c2cc3ccccc3o2)s1 the results were Xi reactivation 0, ARNT-TACC3 inh -1, DENV2 CPE 13, FGF22 binding 0 and SIRT5 inh 112*.
CCC(=O)Nc1ccc2c(c1)C(=O)N(C)[C@H]1CC[C@H](CC(=O)Nc3cccc(OC)c3)O[C@H]1CO2 was read as Xi reactivation 0, ARNT-TACC3 inh -4, DENV2 CPE 16, FGF22 binding -1, SIRT5 inh -5 and FN deposition inh -13.
For CC[C@@H]1C/C=C\C[C@H](C(C)C)NC(=O)CCC(=O)N1 the results were Xi reactivation 0 and FN deposition inh -2.
`COc1ccc([C@H]2C(C(=O)O)=C[C@@H](C(C)(C)C)N2S(=O)(=O)c2ccccc2)cc1` gave Xi reactivation 0, ARNT-TACC3 inh -4, DENV2 CPE 83*, FGF22 binding 0, SIRT5 inh -1 and FN deposition inh -1.
Screening O=C(c1ccccc1)c1nccc2ccccc12 returned Xi reactivation 0, ARNT-TACC3 inh -3, DENV2 CPE 1, FGF22 binding 0, SIRT5 inh -4 and FN deposition inh -1.
CC1(C)OC(=O)C2=C(C[C@@H](C3CCCCC3)O[C@H]2c2ccc(F)cc2)O1 was read as Xi reactivation 0, DENV2 CPE 55*, FGF22 binding 0, SIRT5 inh -3 and FN deposition inh -7.
For CC(C)C(=O)Nc1ccc(-c2nc3ccccc3c(=O)o2)cc1 the results were Xi reactivation 0, ARNT-TACC3 inh 16*, DENV2 CPE 10 and FGF22 binding 0.
For CNC[C@@H]1Oc2ccc(NC(=O)Nc3ccccc3)cc2CC(=O)N([C@@H](C)CO)C[C@@H]1C the results were Xi reactivation 0, ARNT-TACC3 inh 14, DENV2 CPE 10, FGF22 binding 0 and SIRT5 inh -3.
`COc1ccc(CNC(=O)COC(=O)c2c(-c3c(F)cccc3Cl)noc2C)cc1OC` gave ARNT-TACC3 inh -1.
For Cc1ccc(S(=O)(=O)N(C)C[C@H]2Oc3ncc(-c4ccncc4)cc3C(=O)N([C@@H](C)CO)C[C@@H]2C)cc1 the results were Xi reactivation 0, ARNT-TACC3 inh -2, DENV2 CPE 1, FGF22 binding 0, SIRT5 inh 32* and FN deposition inh -5.
Screening CC1(C)CC(=O)C2=C(C1)Nc1cc3c(cc1C2c1ccc(F)cc1)OCO3 (centres undefined) returned ARNT-TACC3 inh 10 and FN deposition inh -11.
Screening O=C(Nc1cccc(F)c1)N1C[C@H]2[C@@H](c3ccccc31)[C@H](CO)N2C(=O)Cc1ccccc1 returned Xi reactivation 0, ARNT-TACC3 inh -22, DENV2 CPE -13, FGF22 binding -1 and SIRT5 inh 2.
Screening COc1ccc(NC(=O)Nc2ccc3c(c2)C(=O)N([C@@H](C)CO)C[C@H](C)[C@H](CN(C)C(=O)c2ccccc2)OCCCC[C@H](C)O3)cc1 returned Xi reactivation -1, ARNT-TACC3 inh -2, DENV2 CPE inconclusive, FGF22 binding 1.4* and SIRT5 inh 2.
CO[C@H]1CN(C)C(=O)c2ccc(NC(=O)CC(F)(F)F)cc2OC[C@H](C)N(C(=O)c2ccccc2F)C[C@H]1C was read as Xi reactivation 0, DENV2 CPE 8, FGF22 binding 0 and SIRT5 inh 2.
For CCOc1cccc(-c2c(C(=O)N/N=C(\C)c3ccncc3)nnn2-c2nonc2N)c1 the results were Xi reactivation 0, ARNT-TACC3 inh -7, DENV2 CPE 1, FGF22 binding 0, SIRT5 inh 7 and FN deposition inh 4.
CCC(=O)Nc1nnc(/C=C/c2ccc(OC)cc2)s1 was read as Xi reactivation 0, ARNT-TACC3 inh -8, DENV2 CPE 58*, FGF22 binding 0, SIRT5 inh -5 and FN deposition inh -5.
Screening S=C(NN=C(c1ccccc1)c1ccccn1)N(Cc1ccccn1)Cc1ccccn1 returned Xi reactivation 0, ARNT-TACC3 inh 66*, DENV2 CPE 1, FGF22 binding -1, SIRT5 inh -3 and FN deposition inh 3.
For CC(=O)Nc1cccc(-c2ccnc3c2CC(C(=O)NCc2ccc(F)c(F)c2)O3)c1 (centres undefined) the results were Xi reactivation 0, DENV2 CPE -7, FGF22 binding 0, SIRT5 inh 15* and FN deposition inh 2.
